Experiments:
[1] = molecular target: Delta-type opioid receptor (Homo sapiens, UniProt P41143); assay: Displacement of [3H]DADLE from human delta opioid receptor expressed in CHO cells
Mu-type opioid receptor = Mu-type opioid receptor (Homo sapiens, UniProt P35372); assay: Displacement of [3H]DAMGO from human mu opioid receptor expressed in HEK293 cells; type: cell-based
How it was run: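 Radioligand competition binding against [³H]DAMGO on human μ-opioid receptor in transfected HEK-293 cells; affinity derived from displacement of the tritiated ligand.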

[2] = molecular target: Kappa-type opioid receptor (Rattus norvegicus, UniProt P34975); assay: Displacement of [3H]U69593 from rat kappa opioid receptor expressed in CHO cells
Sequence of Kappa-type opioid receptor (P34975 whole entry): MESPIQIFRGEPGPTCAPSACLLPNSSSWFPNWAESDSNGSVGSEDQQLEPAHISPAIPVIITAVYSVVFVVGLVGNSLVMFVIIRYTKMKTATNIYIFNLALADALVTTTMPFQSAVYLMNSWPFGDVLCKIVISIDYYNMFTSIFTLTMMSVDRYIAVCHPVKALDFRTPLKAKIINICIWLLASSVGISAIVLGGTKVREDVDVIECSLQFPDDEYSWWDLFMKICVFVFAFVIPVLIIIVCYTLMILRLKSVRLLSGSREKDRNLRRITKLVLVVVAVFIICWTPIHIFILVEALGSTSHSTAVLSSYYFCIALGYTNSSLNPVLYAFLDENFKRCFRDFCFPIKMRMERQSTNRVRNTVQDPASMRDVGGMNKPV

Sequence of Mu-type opioid receptor (P35372 whole entry): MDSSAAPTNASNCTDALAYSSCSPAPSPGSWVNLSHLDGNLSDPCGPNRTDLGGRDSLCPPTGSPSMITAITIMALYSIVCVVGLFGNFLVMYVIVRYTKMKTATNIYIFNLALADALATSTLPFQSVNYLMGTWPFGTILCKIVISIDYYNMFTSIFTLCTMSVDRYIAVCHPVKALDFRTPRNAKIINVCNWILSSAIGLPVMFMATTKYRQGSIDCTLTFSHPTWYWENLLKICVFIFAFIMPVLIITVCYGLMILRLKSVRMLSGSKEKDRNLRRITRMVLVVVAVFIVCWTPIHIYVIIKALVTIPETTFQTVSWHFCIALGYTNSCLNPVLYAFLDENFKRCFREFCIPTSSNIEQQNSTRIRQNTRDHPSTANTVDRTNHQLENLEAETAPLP
Sequence of Delta-type opioid receptor (P41143 whole entry): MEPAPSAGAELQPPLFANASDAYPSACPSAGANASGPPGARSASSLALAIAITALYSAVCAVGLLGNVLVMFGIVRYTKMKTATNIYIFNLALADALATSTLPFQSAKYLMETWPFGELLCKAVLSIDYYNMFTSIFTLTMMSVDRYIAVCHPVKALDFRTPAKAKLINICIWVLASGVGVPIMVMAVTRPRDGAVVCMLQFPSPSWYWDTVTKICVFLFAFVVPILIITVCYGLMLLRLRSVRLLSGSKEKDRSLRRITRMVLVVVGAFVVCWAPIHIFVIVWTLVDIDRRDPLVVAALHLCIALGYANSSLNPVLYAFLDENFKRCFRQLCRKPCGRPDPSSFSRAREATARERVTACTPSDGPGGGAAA

Row | SMILES | Ki [1] | Ki (Mu-type opioid receptor) | Ki [2]
1 | O=C(C1=CCCN2CCC[C@@H]12)c1ccccc1O | > 200 µM | 49 µM | 83 µM
2 | Cc1cccc(O)c1C(=O)C1=CCCN2CCC[C@@H]12 | 94 µM | 45 µM | 24 µM
3 | Cc1cccc(O)c1C(=O)C1=CCCN2CCC[C@H]12 [ELAEOCARPENINE] | 14 µM | 18 µM | 12 µM
4 | Cc1cccc(O)c1C(=O)C1=CCN2CCC[C@@H]12 | > 200 µM | 3.2 µM | 35 µM
5 | Cc1cccc(O)c1C(=O)C1=CCCCN2CCC[C@@H]12 | > 200 µM | 13 µM | –
6 | COc1cccc(C)c1C(=O)C1=CCCN2CCC[C@@H]12 | > 200 µM | > 200 µM | 20 µM

Reference: ChEMBL document CHEMBL1154971, “Synthesis and evaluation of opioid receptor-binding affinity of elaeocarpenine and its analogs” (Bioorg Med Chem Lett, 2010)
